Compound activity from PubChem BioAssay.
NALP1 inh = inhibitors of NALP1 inflammasome in yeast | S. cerevisiae NALP1/ASC/caspase-1 growth, X-gal OD620, 72 h | inhibition, % at 10 µM | 0.61% of 280,000 active | AID 2071; in the data active = inhibition mostly above about 24%, no sharp cut-off; inactive = mostly below about 32%
NLRP3 yeast inh = NALP3 inhibition in yeast. Yeast reconstituted NLRP3/ASC/caspase-1, beta-gal luminescence, 24 h. inhibition, % at 10 µM. 0.39% of 330,000 active. AID 2825;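 active = inhibition of 50% or more; inactive = inhibition below 50%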;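 also: plate controls were induced DMSO wells for no effect and uninduced yeast grown without galactose for full effect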
Bfl-1 A1 inh = inhibitors of the anti-apoptotic protein A1, read as caspase activation; MEF A1-2A-BIM cells, Caspase-Glo 3/7 luminescence, 3 h; percent of clofoctol response, vehicle zero; caspase activation, % (test concentration not listed); 0.066% of 330,000 active; AID 2462;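 active = over half of replicate activation scores above 10%, or exactly half above 10 with the replicate mean above 10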
MC4R antag cAMP = antagonists of human melanocortin 4 receptor (MC4R); inhibition, % at 6.5 µM; P32245; MC4R-expressing cells, MTII-stimulated cAMP, LANCE TR-FRET; 0.48% of 360,000 active;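 active = inhibition above its plate's cutoff, the mean of tested wells on that plate plus 3 SD, cut at about 29% in these data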;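 also: 0% = Melanotan II alone and 100% = Melanotan II plus saturating MCL0020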
Target sequence (P32245 whole entry, looked up): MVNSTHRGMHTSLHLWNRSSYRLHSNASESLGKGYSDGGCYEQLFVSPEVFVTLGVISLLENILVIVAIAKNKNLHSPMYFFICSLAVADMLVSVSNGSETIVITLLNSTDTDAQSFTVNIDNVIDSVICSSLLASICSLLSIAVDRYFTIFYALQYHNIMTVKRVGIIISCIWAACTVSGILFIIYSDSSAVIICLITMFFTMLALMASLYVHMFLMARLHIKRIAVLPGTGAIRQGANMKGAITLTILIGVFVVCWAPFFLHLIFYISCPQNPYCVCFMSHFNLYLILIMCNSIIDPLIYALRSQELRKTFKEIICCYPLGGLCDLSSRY
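Assay system: U2OS cells stably expressing human melanocortin 4 receptor (MC4R) / Dosing: 6.5 µM / Timing: compound 30 min, challenge 1 h, detection 1 h / Measured by: Eu-cAMP/anti-cAMP TR-FRET, emission 671 nm / Replicates: singlicate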
MC4R barr agon = activates human MC4R beta-arrestin recruitment | U2OS MC4R beta-arrestin complementation, luminescence; percent of melanotan II response, DMSO zero | P32245 | activation, % at 8.9 µM | 0.98% of 360,000 active | AID 540308;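 active = activation above a per-plate cutoff, the mean activation of sample wells on that plate plus 3 SD, cut at about 8% in these data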
TbMetRS inhib = Trypanosoma brucei MetRS inhibition; inhibition, % at 11.9 µM; AID 624268; 0.4% of 360,000 active; purified T. brucei MetRS, ATP depletion, Kinase-Glo luminescence;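 active = inhibition above a per-plate cutoff of the control wells' mean inhibition plus 3 SD, cut at about 5.5% in these data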;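 also: 0% = DMSO wells median and 100% = median of wells with control inhibitor compound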
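Material – parasite MetRS enzyme · Medium – HEPES-MgCl2-KCl buffer plus DTT, spermine, BSA, pyrophosphatase · Reagent – ATP, methionine and E. coli bulk tRNA substrates · Times – 15 min enzyme-compound preincubation, 2 h reaction, 10 min detection, 25 °C · Measured by – luminescence of leftover ATP · Evaluation – percent inhibition relative to median high and low control wells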
Tb MetRS conf = confirmation of Trypanosoma brucei MetRS inhibitors | shares compounds with TbMetRS inhib | T. brucei MetRS enzyme, luminescence (ATP depletion) | inhibition, % at 11.9 µM | 93% of 1,400 active | AID 624412; in the data active = inhibition above about 7%
Jurkat cytotox = kills Jurkat cells in T. brucei MetRS counterscreen; Jurkat cells viability, ATP luminescence; inhibition, % at 8.3 µM; AID 624413; 12% of 1,400 active; shares compounds with TbMetRS inhib; in the data active = inhibition above about 15%;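 also: 0% = vehicle and 100% = reference inhibitor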
Tb MetRS inh FP = inhibits T. brucei methionyl tRNA synthetase in orthogonal FP test; AID 651607; shares compounds with TbMetRS inhib; 44% of 1,400 active; inhibition, % at 11.9 µM; purified T. brucei MetRS, fluorescence polarization; in the data active = inhibition above about 17%;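 also: 0% = vehicle wells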
An asterisk follows results filed as active; . = not tested or not shown. Only some compounds are listed: those with a hit (about 2.5% of all), similar ones and a draw of the others.

SMILES	NALP1 inh	NLRP3 yeast inh	Bfl-1 A1 inh	MC4R antag cAMP	MC4R barr agon	TbMetRS inhib	Tb MetRS conf	Jurkat cytotox	Tb MetRS inh FP
CN(CC(=O)Nc1ccc(Cl)cc1)C(=O)CCc1c[nH]c2ccccc12	24.1	4.8	-0.8	4.2	1.3	33.8*	54.5*	0.1	23.0*
Cc1cc(Cl)ccc1OCCCC(=O)NNC(=O)c1ccccc1O	.	29.7	-0.2	13.5	-2.8	6.0*	25.1*	10.6	21.7*
CC(=O)NS(=O)(=O)c1ccc(NC(=O)/C=C/c2cn(-c3ccccc3)nc2-c2ccccc2)cc1	3.1	5.5	-0.3	9.0	-0.1	50.7*	49.5*	-4.5	42.3*
O=S(=O)(c1ccc2nc(COc3ccc(Cl)cc3Cl)[nH]c2c1)N1CCOCC1	6.1	10.6	-0.4	2.5	1.5	12.1*	21.4*	9.2	14.5
CCOc1cccc(C2C(C#N)=C(N)Oc3cc(C)n(Cc4ccccn4)c(=O)c32)c1OCC (stereo not drawn)	-18.0	17.4	0.3	18.1	1.3	-0.1	.	.	.
O=C(NNC(=O)c1cc(-c2ccc(Cl)c(Cl)c2)nc2ccccc12)Nc1ccccc1	-7.4	9.1	0.3	3.9	1.7	45.1*	93.9*	2.2	80.9*
COc1ccc(N(CC(=O)NCc2ccco2)C(=O)CNS(=O)(=O)c2ccc(Cl)cc2)cc1	-2.4	12.3	-0.5	21.0	1.5	0.1	.	.	.
CCCCn1c(/C=N/Nc2nc3ccccc3[nH]2)nc2ccccc21	32.0	45.8	-0.4	7.3	-4.7	-0.3	.	.	.
O=C(NCc1ccco1)C1C(=O)Nc2ccccc2C(=O)N1C1CCCCC1 (stereo not drawn)	.	.	.	.	.	-0.4	.	.	.
CC1(C)C2CCC1(CS(=O)(=O)NCc1ccc(Cl)cc1Cl)C(=O)C2 (stereo not drawn)	10.5	20.2	0.1	-2.2	4.5	7.6*	20.8*	-0.6	4.4
CN(C)c1ccc(-c2[nH][nH]c(=O)c2NC(=O)c2ccccn2)cc1	.	.	.	.	.	28.1*	0.6	9.0	4.1
O=C(Cc1ccc(Br)cc1)NNC(=O)Nc1ccc(Cl)cc1	1.2	23.3	-0.4	-1.4	-3.1	16.9*	24.0*	5.4	17.3*
COc1ccc(/C=C2\SC(=O)N(CC(=O)NCCCn3ccnc3)C2=O)cc1	14.1	18.9	-0.3	-3.4	-3.9	-0.1	.	.	.
CCOc1ccc(NC(=S)Nc2cccc3cnccc23)cc1	1.1	15.1	-0.7	19.8	-1.4	-0.1	.	.	.
O=C(Nc1nc2ccccc2[nH]1)C12CC3CC(CC(C3)C1)C2	14.5	24.7	-1.1	7.8	-1.9	-1.4	.	.	.
CN(Cc1ccc(Cl)s1)C(=O)CSc1nnc(C2CC2)n1C1CC1	.	-15.6	-0.2	-0.6	0.5	-0.2	.	.	.
Cc1ccc(S(=O)(=O)Nn2c(O)c(C=C3N=c4ccccc4=N3)sc2=S)cc1	-6.6	24.3	-0.8	12.9	-0.2	77.7*	93.3*	-7.4	57.0*
Cc1ccc(NS(=O)(=O)c2c(C)[nH]c(C)c2C(=O)N2CCCCC2)cc1Cl	-10.1	-21.3	-0.3	9.2	2.8	21.9*	32.1*	2.2	11.7
Cc1[nH]c2ccccc2c1C(=O)C(=O)N1CCN(c2ccccc2)CC1	4.7	13.1	0.4	2.0	2.4	11.8*	19.4*	-11.7	9.7
O=C(CCCOc1ccc(Cl)cc1Cl)N/N=C/c1ccco1	2.0	5.2	0.2	8.5	5.0	16.7*	51.8*	5.2	57.4*
CCOc1ccc(NC(=O)CC2C(=O)N(c3ccc(OC)cc3)C(=O)N2CCc2cccs2)cc1 (stereo not drawn)	37.5	3.8	0.6	3.8	-2.0	-0.3	.	.	.
Nc1nc(Cl)cc(=O)n1Cc1ccc(Cl)cc1	.	5.6	-0.2	0.8	0.4	9.4*	18.3*	1.6	4.5
CC(=O)Nc1ccc(S(=O)(=O)Nc2nc(C)nc3sc(C)c(C)c23)cc1	.	15.0	0.1	-7.3	1.0	-0.7	.	.	.
CCOCCCn1c(C)nc2c(c1=O)c1nc3ccccc3nc1n2-c1ccc2c(c1)OCCO2	-3.9	4.6	-0.2	.	.	.	.	.	.
CCCC(C)c1nnc(NC(=O)COc2ccc3c(c2)OCO3)s1 (stereo not drawn)	11.8	-0.1	0.1	-4.6	0.3	-0.5	.	.	.
SMILES	NALP1 inh	NLRP3 yeast inh	Bfl-1 A1 inh	MC4R antag cAMP	MC4R barr agon	TbMetRS inhib	Tb MetRS conf	Jurkat cytotox	Tb MetRS inh FP
Cc1ccc(Cl)cc1N1CCN(S(=O)(=O)c2ccc3[nH]c(=O)c(=O)[nH]c3c2)CC1	24.7	-2.8	-0.4	-0.2	1.4	-0.4	.	.	.
Cc1cnc(CNC(=O)C2CCC(=O)N(Cc3ccc(Cl)cc3)C2)[nH]1 (stereo not drawn)	1.1	4.8	0.1	6.3	-0.7	31.7*	68.6*	-0.7	35.6*
COc1cc(NC(=O)CCNS(=O)(=O)c2cc(Br)cnc2N)cc(OC)c1	11.9	1.1	-0.7	10.0	-1.0	0.0	.	.	.
CCOC(=O)c1c2ccc(OCC(=O)NN)cc2n2ccccc12	-25.3	-5.1	-0.3	-4.3	0.8	0.3	.	.	.
CCCCC(=O)Nc1ccc(NCc2ccc(C)s2)cc1	15.0	.	0.2	3.0	-2.3	-1.3	.	.	.
CSc1nc2ccccc2n1CC(=O)Nc1cc(C(F)(F)F)ccc1N1CCOCC1	7.7	9.3	0.1	-1.3	-0.6	12.9*	20.8*	11.8	11.3
CCC(=O)Oc1ccc(-c2cnc3ccccc3n2)cc1	11.6	36.9	-8.1	-15.3	2.8	-0.7	.	.	.
COc1cccc(C(NC(C)=O)c2nc(-c3ccccc3C)cs2)c1 (stereo not drawn)	.	.	.	2.4	-2.5	0.0	.	.	.
COC(=O)c1cc(-c2ccc(Cl)cc2Cl)n[nH]1	-10.1	39.5	-0.5	17.2	4.8	12.0*	29.2*	7.5	17.8*
O=C(CN1CCN(Cc2ccc3c(c2)OCO3)CC1)c1c[nH]c2ccccc12	5.0	11.2	2.7	0.2	-1.5	13.6*	27.0*	-3.5	8.6
CCOc1cc(C(=O)Nn2cnnc2)cc(OCC)c1OCC	-4.7	8.0	0.6	-5.8	-2.9	-0.5	.	.	.
Cc1ccc(NC(=O)COC(=O)c2cc(=O)c3cc(F)ccc3o2)cc1	.	11.3	.	1.9	-1.6	-0.4	.	.	.
O=C(CCCOc1ccc(Cl)cc1Cl)N1CCN(c2ccccn2)CC1	-0.3	33.4	1.0	-4.1	-1.0	12.1*	20.1*	-0.9	14.3
CC(C)(CN1CCCC1)NS(=O)(=O)c1ccccc1	3.8	0.6	-0.3	1.0	-2.1	-0.9	.	.	.
